Screens deposited in PubChem by several laboratories.
VLA-4 inh – inhibition in a human VLA-4 binding assay. inhibition, % (about 7 µM as worked out from the volumes in the protocol). AID 2557. VLA-4 expressing cells, ligand binding flow cytometry. P13612. hit rate 0.2% among 330,000; in the data active means inhibition above about 50%
Platelet DG rel – platelet dense granule release activity; inhibition, %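 (compounds screened at 7.5 µM in platelet-rich plasma)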; human platelet-rich plasma, SFLLRN dense granule ATP release, luminescence; hit rate 0.22% among 300,000;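 active means mean replicate score, as percent of positive control, at or above 50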
TAAR1 agonist – agonists of human TAAR1 | hit rate 0.99% among 360,000 | activation, % at 3 µM | CHO RD-HGA16 TAAR1, Fluo-8 calcium fluorescence; vehicle wells 0%, saturating PEA agonist 100%;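 active means activation above the mean activation of all test compounds in the run plus 3 SD, cut at about 38% in these data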
Target sequence (Q96RJ0 whole entry, looked up): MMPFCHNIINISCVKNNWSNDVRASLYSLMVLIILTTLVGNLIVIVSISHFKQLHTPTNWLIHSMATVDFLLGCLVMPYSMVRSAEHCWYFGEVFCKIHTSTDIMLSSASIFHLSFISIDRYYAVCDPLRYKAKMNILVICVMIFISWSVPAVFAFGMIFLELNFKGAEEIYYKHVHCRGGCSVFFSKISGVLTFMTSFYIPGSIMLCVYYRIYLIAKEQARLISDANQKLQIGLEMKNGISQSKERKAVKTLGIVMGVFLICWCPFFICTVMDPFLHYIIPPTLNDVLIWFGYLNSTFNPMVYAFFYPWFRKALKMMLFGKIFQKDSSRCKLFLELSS
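System: CHO-derived RD-HGA16 cells with stable Gα16 and human TAAR1 / Times: 17-24 h plating, Fluo-8 75 min 37 °C, 30 min RT / Technique: calcium-sensitive Fluo-8 signal, excitation 470-495, emission 515-575 nm / Measure: % activation relative to PEA EC100 response / Benchmarks: DMSO and PEA EC100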
TAAR1 antag – antagonists of human TAAR1. CHO RD-HGA16 TAAR1, Fluo-8 calcium fluorescence, antagonist. inhibition, % at 3 µM. hit rate 1.5% among 360,000. Q96RJ0;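 active means inhibition above a per-plate cutoff, the mean inhibition of test compounds on that plate plus 3 SD, cut at about 49% in these data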;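 further: 0% = DMSO plus EC80 beta-PEA response and 100% = DMSO alone without agonist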
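test system = CHO RD-HGA16 cells bearing hTAAR1 | replication = singlicate | controls = DMSO-only wells and EC80 β-PEA-stimulated wells | reagent = EC80 β-phenethylamine stimulus | read-out basis = percent inhibition of PEA-evoked calcium signal, max/basal emission ratio | schedule = seeding 17-24 h prior, 75-min 37 °C, 30-min RT dye loading | signal = kinetic Fluo-8 calcium fluorescence measurement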
Rce1 inhib – inhibitors of yeast Ras-converting enzyme; Q03530; yeast membranes, quenched prenylated peptide cleavage fluorescence; calls only; hit rate 0.27% among 290,000; AID 2563;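 active means fall in fluorescence gain of 50% or more versus controls, with final raw signal at or below 3038400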;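 further: plate controls were neutral control wells for no effect and wells lacking membranes for full effect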
Target sequence (Q03530 whole entry, looked up): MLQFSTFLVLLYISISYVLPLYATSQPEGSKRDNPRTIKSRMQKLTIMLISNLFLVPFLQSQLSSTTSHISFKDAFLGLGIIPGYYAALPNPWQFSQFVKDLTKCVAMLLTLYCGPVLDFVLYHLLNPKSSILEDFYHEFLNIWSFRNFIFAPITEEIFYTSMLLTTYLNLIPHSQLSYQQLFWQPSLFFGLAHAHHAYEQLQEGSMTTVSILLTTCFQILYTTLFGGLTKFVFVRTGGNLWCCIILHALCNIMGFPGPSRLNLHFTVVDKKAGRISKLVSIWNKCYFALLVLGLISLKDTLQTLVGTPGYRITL
TAAR1 ag conf – confirmation of human TAAR1 agonists; shares compounds with TAAR1 agonist; CHO RD-HGA16 TAAR1, Fluo-8 calcium fluorescence; scaled: DMSO 0%, maximal phenethylamine 100%; activation, % at 3 µM; hit rate 82% among 2,400; AID 651783;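 active means activation above a cutoff set at the run's mean compound activation plus 3 SD, cut at about 39% in these data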
Ga16 nonsel ag – nonselective agonism, TAAR1 counter-screen; shares compounds with TAAR1 agonist; CHO-Ga16 parental, Fluo-8 calcium fluorescence; normalized to maximal ATP response, DMSO zero; activation, % at 3 µM; hit rate 50% among 2,400;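 active means activation above the run cutoff, the mean activation over all tested wells plus 3 SD, cut at about 12% in these data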;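 further: 0% = DMSO wells and 100% = maximal ATP response on the peak over basal ratio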
TAAR1 desens – human TAAR1 agonist that also desensitizes the receptor; inhibition, % at 3 µM; AID 651951; CHO RD-HGA16 hTAAR1, Fluo-8 calcium, beta-PEA response inhibition; shares compounds with TAAR1 agonist; hit rate 46% among 2,400;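 active means inhibition above the run cutoff, the mean inhibition of all test compounds plus 3 SD, cut at about 49% in these data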;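 further: beta-PEA stimulus applied at its EC80; loss of beta-PEA calcium signal after compound pretreatment read as receptor desensitization; 0% = DMSO with beta-PEA at EC80 and 100% = DMSO alone without agonist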
Ga16 nonsel ant – nonselective Ga16 antagonist in TAAR1 agonist counter-screen | hit rate 39% among 2,400 | shares compounds with TAAR1 agonist | CHO-Ga16 ATP-induced calcium, Fluo-8 fluorescence | inhibition, % at 3 µM;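 active means inhibition above the plate's mean compound inhibition plus 3 SD, computed per plate, cut at about 22% in these data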;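 further: 0% = EC80 ATP with DMSO and 100% = DMSO wells without ATP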
An asterisk follows results filed as active. The list is not random: actives were taken first. Their share in the collection is about 2.6%.

Results for CCOC(=O)/C(=C/C=C1\Sc2cc(C)c(C)cc2N1CC)C(C)=O ?
Platelet DG rel: 1; TAAR1 agonist: 378*; TAAR1 antag: 107*; Rce1 inhib: inactive; TAAR1 ag conf: 160*; Ga16 nonsel ag: 126*; TAAR1 desens: 91*; Ga16 nonsel ant: 84*

What do the screens show for `CC1NS(=O)(=O)c2cc([N+](=O)[O-])ccc21` (stereo not drawn)?
TAAR1 agonist: 2; TAAR1 antag: -2

How did Nc1nc(Nc2ccccc2)sc1C(=O)c1ccccc1 do in these assays?
VLA-4 inh: 7; Platelet DG rel: -4; TAAR1 agonist: 68*; TAAR1 antag: -33; Rce1 inhib: inactive; TAAR1 ag conf: 50*; Ga16 nonsel ag: 23*; TAAR1 desens: 6; Ga16 nonsel ant: -2

How did Cc1cc(C(=O)COC(=O)C2=NNC(=O)CC2)c(C)n1CCc1ccccc1 do in these assays?
VLA-4 inh: -7; Platelet DG rel: 7; TAAR1 agonist: 61*; TAAR1 antag: 15; Rce1 inhib: inactive; TAAR1 ag conf: 86*; Ga16 nonsel ag: 3; TAAR1 desens: 76*; Ga16 nonsel ant: 10

Results for O=C1NC(=S)S/C1=C/c1ccc(Oc2cnccn2)cc1 ?
VLA-4 inh: -4; Platelet DG rel: 3; TAAR1 agonist: 2; TAAR1 antag: -26

How did O=C(c1cccc(NC2=NC3CS(=O)(=O)CC3S2)c1)N1CCN(c2ccc(F)cc2)CC1 (stereo not drawn) do in these assays?
VLA-4 inh: -7; Platelet DG rel: -5; TAAR1 agonist: 1; TAAR1 antag: 3; Rce1 inhib: inactive

Results for O=C(NCCc1cccs1)c1ccc(Cl)cc1 ?
VLA-4 inh: 4; Platelet DG rel: 12; TAAR1 agonist: 79*; TAAR1 antag: 47; Rce1 inhib: inactive; TAAR1 ag conf: 84*; Ga16 nonsel ag: 2; TAAR1 desens: 76*; Ga16 nonsel ant: 7

How did O=C(C(=O)N1CCN(S(=O)(=O)c2cccc3ccccc23)CC1)c1cccc(C(F)(F)F)c1 do in these assays?
TAAR1 agonist: 3; TAAR1 antag: 8

Results for C=CCN1CCN(C(=O)c2cc3c(s2)CCC(CC)C3)CC1 (stereo not drawn) ?
VLA-4 inh: -1; Platelet DG rel: 38; TAAR1 agonist: -1; TAAR1 antag: -22; Rce1 inhib: inactive

How did COc1ccc(C(=O)NC(=S)NNC(=O)COc2ccccc2)cc1 do in these assays?
VLA-4 inh: 9; Platelet DG rel: 2; TAAR1 agonist: 46*; TAAR1 antag: -21; Rce1 inhib: inactive; TAAR1 ag conf: 66*; Ga16 nonsel ag: 52*; TAAR1 desens: 20; Ga16 nonsel ant: 23*

Results for Cc1nc([N+](=O)[O-])c(Br)n1Cc1ccc(Cl)c(Cl)c1 ?
Platelet DG rel: -5; TAAR1 agonist: 51*; TAAR1 antag: 37; Rce1 inhib: inactive; TAAR1 ag conf: 9; Ga16 nonsel ag: 5; TAAR1 desens: 18; Ga16 nonsel ant: 13

Results for CCOc1ccc(C(C)(C)C)cc1S(=O)(=O)Nc1ccncc1 ?
VLA-4 inh: -3; Platelet DG rel: -1; TAAR1 agonist: 4; TAAR1 antag: -15; Rce1 inhib: inactive

How did CN(C)CCNC(=O)C(=O)NCC1CCCN1S(=O)(=O)c1cccs1 (stereo not drawn) do in these assays?
VLA-4 inh: 6; Platelet DG rel: 33; TAAR1 agonist: 4; TAAR1 antag: 9; Rce1 inhib: inactive

What do the screens show for `CCOC(=O)c1cccc(C2=CC(=O)C[C@H](c3ccc(OC)c(OC)c3)C2)c1`?
VLA-4 inh: 0; TAAR1 agonist: 12; TAAR1 antag: 48

How did COc1ccc(NC(=O)c2ccccc2NC(=O)C2CCCCC2C(=O)O)cc1 (stereo not drawn) do in these assays?
TAAR1 agonist: 0; TAAR1 antag: 0

How did Cc1cc(N2CCN(S(=O)(=O)c3ccccc3)CC2)nc2c(C)cccc12 do in these assays?
VLA-4 inh: -5; Platelet DG rel: -17; TAAR1 agonist: 0; TAAR1 antag: -17; Rce1 inhib: inactive

Results for CN(Cc1ccc(Cl)cc1)C(=O)c1ccccc1SCC(=O)N1CCCC1 ?
TAAR1 agonist: 0; TAAR1 antag: -4

What do the screens show for `COC(=O)CN1C(=O)COc2ccc(S(=O)(=O)NCc3ccc(Cl)cc3)cc21`?
VLA-4 inh: 6; Platelet DG rel: 0; TAAR1 agonist: 1; TAAR1 antag: 20; Rce1 inhib: inactive

What do the screens show for `COc1ccc(CC(N)c2csc(Nc3ccc(C(=O)c4ccccc4)cc3)n2)cc1` (stereo not drawn)?
TAAR1 agonist: 51*; TAAR1 antag: 33; TAAR1 ag conf: 39*; Ga16 nonsel ag: 27*; TAAR1 desens: 31; Ga16 nonsel ant: 38*

Results for CC1(C(=O)NC(=S)NNC(=O)c2ccncc2)CCCCC1 ?
VLA-4 inh: 5; Platelet DG rel: 12; TAAR1 agonist: 92*; TAAR1 antag: 24; Rce1 inhib: inactive; TAAR1 ag conf: 70*; Ga16 nonsel ag: 52*; TAAR1 desens: 22; Ga16 nonsel ant: 23*

How did c1ccc(-c2cnn3c(-c4ccccc4)c(-c4ccccc4)nc3n2)cc1 do in these assays?
TAAR1 agonist: 77*; TAAR1 antag: 63*; TAAR1 ag conf: 100*; Ga16 nonsel ag: 121*; TAAR1 desens: 84*; Ga16 nonsel ant: 82*

Results for COc1ccc(/C=C/C(=O)NC(=S)NNC(=O)c2c(-c3ccccc3)noc2C)cc1 ?
VLA-4 inh: -2; Platelet DG rel: -2; TAAR1 agonist: 93*; TAAR1 antag: 49*; Rce1 inhib: inactive; TAAR1 ag conf: 68*; Ga16 nonsel ag: 66*; TAAR1 desens: 52*; Ga16 nonsel ant: 52*

How did O=C(c1nc2ccccn2c1CNCC1OCCc2ccccc21)N1CCOCC1 (stereo not drawn) do in these assays?
VLA-4 inh: 0; Platelet DG rel: 3; Rce1 inhib: inactive; Ga16 nonsel ag: 3; Ga16 nonsel ant: 13
